Bioassay records (PubChem BioAssay)
Sampled rows, rich in hits. Any-hit rate of the full collection: about 4.8%.
ERa coact pot = enhancers of ERα–SRC-1 coactivator binding, primary screen, biochemical, TR-FRET, ERα LBD, low estradiol | Estrogen receptor (Homo sapiens), P03372 | TR-FRET ERalpha-LBD/SRC-Cy5 coactivator binding, 2 h; 100 = basal binding, no effect | coactivator binding (% of control), % at 25.6 µM | hit rate 1.3% among 86,000 | AID 639, 2007; in the data active means activity above about 200%;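 further: binding measured in presence of low estradiol as agonist stimulus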
Target sequence (P03372 whole entry, looked up, the tested form may be a part): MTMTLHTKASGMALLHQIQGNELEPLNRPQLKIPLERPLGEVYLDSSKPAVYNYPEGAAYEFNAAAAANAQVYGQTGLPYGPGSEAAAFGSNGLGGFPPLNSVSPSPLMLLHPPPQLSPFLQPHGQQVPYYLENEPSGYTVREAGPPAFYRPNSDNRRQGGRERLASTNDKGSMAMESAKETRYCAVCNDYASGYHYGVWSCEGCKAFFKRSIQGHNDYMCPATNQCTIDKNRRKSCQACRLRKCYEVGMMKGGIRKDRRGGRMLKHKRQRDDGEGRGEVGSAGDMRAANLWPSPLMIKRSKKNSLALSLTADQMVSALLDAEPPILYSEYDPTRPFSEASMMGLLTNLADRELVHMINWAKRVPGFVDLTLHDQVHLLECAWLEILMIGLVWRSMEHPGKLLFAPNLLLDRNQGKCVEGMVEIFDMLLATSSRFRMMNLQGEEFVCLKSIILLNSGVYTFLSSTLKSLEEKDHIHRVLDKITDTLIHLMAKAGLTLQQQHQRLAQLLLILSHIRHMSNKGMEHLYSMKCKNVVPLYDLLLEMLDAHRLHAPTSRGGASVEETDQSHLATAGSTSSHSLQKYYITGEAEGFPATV
SF-1 act = activators of human SF-1, primary screen, cell-based, CHO-K1, Gal4-SF-1 LBD, luciferase luminescence | Steroidogenic factor 1 (Homo sapiens), Q13285 | CHO-K1 Gal4-SF-1 LBD luciferase reporter; % increase over DMSO SF-1-specific signal | activation, % at 10 µM | hit rate 1.9% among 65,000;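 active means activation above the mean activation of all tested compounds plus 3 SD, cut at about 50% in these data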
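Material: Gal4–SF-1 LBD one-hybrid luciferase reporter in CHO-K1 cells | Amount: 4,000 cells per well | Compound dosing: 10 µM single point, 1% DMSO | Schedule: 20 h compound treatment, 37 °C | Measured by: SteadyLite luciferase luminescence | Evaluation: Percent activation versus DMSO | Control set: DMSO-treated SF-1-transfected cells as negative, DMSO-treated mock-transfected cells lacking SF-1 as background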
RORa activator = activators of orphan receptor RORA, primary screen, cell-based, luminescence; Nuclear receptor ROR-alpha (Homo sapiens), P35398; activation, % at 10 µM; CHO-K1 Gal4-RORA LBD luciferase reporter; percent increase over mock-subtracted basal signal; AID 560, 2006; hit rate 1.5% among 65,000;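 active means activation above the mean of all tested compounds plus 3 SD, cut at about 49% in these data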
PTK2B oligo ant = antagonists of Pyk2 self-association, primary screen, Q293 cells, FERM NanoBiT luminescence, HTS | hits give low values | hit rate 0.83% among 99,000 | AID 1347419, 2020 | Protein-tyrosine kinase 2-beta (Homo sapiens), Q14289 | z-score (the deposit names both 25 µM and 10 µM);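 active means Z-score of -3 or lower, scaled per plate to the spread of control and sample wells; inactive means z-score above -3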;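 further: negative z-score means lost luminescence so less FERM oligomerization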
ERa SRC1 inh = ERα–SRC-1 coactivator interaction inhibitors, primary screen, biochemical, TR-FRET, ERα LBD, estradiol-bound | Estrogen receptor (Homo sapiens), P03372 | TR-FRET ER-alpha LBD / SRC-1 peptide | inhibition, % at 25.6 µM | hit rate 1.7% among 86,000; in the data active means inhibition above about 50%
ERb coact inh = inhibitors of ERβ-SRC1 coactivator interaction, primary screen, biochemical, TR-FRET, ERβ LBD, SRC-1 peptide. TR-FRET ER-beta LBD / SRC1-Cy5 peptide binding; receptor agonist-loaded with 1 µM estradiol. Estrogen receptor beta (Homo sapiens), Q92731. hit rate 1.3% among 86,000. inhibition, % at 25.6 µM;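 active means compounds whose percent inhibition of the receptor-coactivator binding signal exceeds about 50% in the single-dose screen, limit read from the data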
Hits are given with their value; - = inactive; . = not tested or not shown; + = active, no number; [ ] = another dose, or the depositor's remark.

SMILES	ERa coact pot	SF-1 act	RORa activator	PTK2B oligo ant	ERa SRC1 inh	ERb coact inh
O=C(CNS(=O)(=O)c1ccc(Br)s1)NCC1COc2ccccc2O1 (configuration not stated)	-	-	-	-	-	-
Cc1ccc(C)c(NC(=S)NC(NC(=O)Cc2cccc3ccccc23)C(Cl)(Cl)Cl)c1 (configuration not stated)	-	.	.	-	68[fluorescence artefact?]	69
CCC(C)C(NC(=O)C(C)NC(=O)CNC(=O)CNC(=O)OCc1ccccc1)C(=O)OC (configuration not stated)	-	.	.	-	-	-
CC(C)NC(=O)c1cc(-c2ccc(Br)cc2)on1	-	-	66	-	-	-
COc1ccccc1-c1cc2nc(C)c(CCC(=O)NCc3ccco3)c(C)n2n1	-	-	-	.	-	-
CCCCCCCCOC(=O)c1ccc(N)cc1	-	.	.	-3.3	-	-
COc1ccc(-c2nnc(SCC(=O)NCc3ccco3)o2)cc1	-	-	-	-	-	-
COc1ccccc1N1CCN(C(=O)Cn2nc(C(F)(F)F)c3c2CCC3)CC1	-	-	-	-	-	-
O=c1sc(N2CCN(c3ccccc3F)CC2)nc2ccsc12	-	72	60	.	-	-
COc1ccc(-c2ccc(-c3noc(-c4ccccc4OC)n3)c(OC)n2)cc1	231	-	-	-	-	-
COc1ccc2nc3oc(C(=O)N4CCN(c5cccc(Cl)c5)CC4)cc3cc2c1	-	-	-	-	62[fluorescence artefact?]	-
Cc1cc(SCC(=O)NC(=O)NCc2ccco2)nc2c(C)cccc12	-	-	-	-	65.4	-
COc1cccc(C(=O)NC2CC3CCCC(C2)N3CC(=O)Nc2ccc(N(C)C)cc2)c1 (configuration not stated)	-	-	-	-	-	-
CCN1CCN(CCC(=O)Nc2ccccc2OC)CC1	-	-	-	-	-	-
CCn1c(N)c(C(=O)NC)sc1=S	-	-	-	-	-	-
CCN(CC)S(=O)(=O)c1ccc(NC(=O)c2ccccn2)cc1	-	55	49	-	-	-
CCCOc1ccccc1N/C(=N/c1nc(C)cc(C)n1)NC(=O)Nc1ccc(Cl)cc1	.	.	.	-	.	.
CN1C(=O)C2(C(C#N)=C(N)Oc3n[nH]c(-c4ccc(Cl)cc4)c32)c2ccccc21 (configuration not stated)	-	-	-	-3	-	-
CC(=O)Nc1ccc(-c2nnc(SCC(=O)Nc3ccc4c(c3)oc3ccccc34)n2C)cc1	-	.	.	-	-	-
COc1ccc(S(=O)(=O)Nc2ccc3ccccc3c2)cc1C	-	.	.	-3.2	-	-
CCCCN(C)C/C(O)=C(\C#N)c1nc(-c2ccccc2)cs1	-	.	.	-	-	-
CCCNC(=O)c1cc(-c2ccc(Br)cc2)on1	-	58	-	-	-	-
Cc1cc(C)c(C)c(S(=O)(=O)N2CCN(CC(=O)NC(=O)NCc3ccccc3)CC2)c1C	-	.	.	-	-	-
Cc1nn(Cc2ccccc2Cl)c(C)c1C(=O)NCc1ccco1	-	-	-	-	-	79
CCOC(=O)c1cnc(SCc2nc(N)nc(Nc3ccc(C)cc3)n2)nc1N	-	-	-	-	-	-
SMILES	ERa coact pot	SF-1 act	RORa activator	PTK2B oligo ant	ERa SRC1 inh	ERb coact inh
Cc1nn(-c2nc3ccccc3s2)c(C)c1Oc1ccccc1O	-	57.7	66.2	-	-	-
COc1ccc(NC2CC(=O)N(C(C)C)C2=O)cc1 (configuration not stated)	-	50	-	-	-	-
CC1(C)CC(=O)C(C=NCC2CCN(C(=O)Nc3ccccc3)CC2)=C(O)C1	.	-	-	.	.	.
CCOc1ccc(CC2S/C(=N/c3ccccn3)NC2=O)cc1 (configuration not stated)	331	-	-	-	-	-
Cc1cccc2cc(C#N)c(SCC(=O)N3CC(=O)Nc4ccccc43)nc12	.	-	-	-3.1	.	.
Cc1nn(-c2ccccc2)c2sc(C(=O)O)cc12	.	-	-	-	.	.
O=C(Nc1ccc2nn(-c3ccccc3)nc2c1)c1ccc2c(c1)OCCO2	-	-	-	-	-	-
COC(=O)C1=CNC=C(C(=O)OC)C1c1ccccc1Cl	.	-	-	-	.	.
O=c1c2[nH]c3ccccc3c2ncn1CCC1=CCCCC1	308[fluorescence artefact?]	-	-	-	-	-
O=C(CCCN1C(=O)CSc2ncccc21)N1CCN(Cc2ccccc2)CC1	-	-	-	.	-	-
COc1ccc2cc(C(=O)NCc3ccco3)c(=O)oc2c1	-	-	-	-	-	-
NC1CCCCC1N=Cc1c(O)n(CCc2ccc(F)cc2)c(=O)[nH]c1=O (configuration not stated)	-	-	-	-	71.8[fluorescence artefact?]	-
Cc1cnc(NC(=O)COc2ccccc2)s1	-	82	54	-	-	-
Cc1ccc2nc(Nc3nc(=O)c4ccccc4n3C)nc(C)c2c1	-	-	-	.	60	-
CCC(C)(C)n1nnnc1C(c1ccncc1)N1CCC(Cc2ccccc2)CC1 (configuration not stated)	-	.	.	-3.1	-	-
CCCNS(=O)(=O)c1ccc(NC(=O)c2ccccn2)cc1	-	-	-	-	-	-
O=C(NCc1ccco1)C(c1ccccc1)N(Cc1ccccc1)C(=O)Cn1nnc2ccccc21 (configuration not stated)	-	.	.	-4.1	-	-
c1ccc(COc2ccc(OCCn3cncn3)cc2)cc1	-	55	-	-	-	-
C=CCOn1c(=O)c(-c2cc3ccccc3o2)[n+]([O-])c2ccccc21	.	77.4	-	-	.	.
Cc1nn(C)c(C(=O)N/N=C/c2ccc(C(F)(F)F)cc2)c1[N+](=O)[O-]	.	.	.	-	.	.
CC(=O)Nc1cnc(NC(=O)c2cccc(F)c2)cc1C	-	76	-	-	-	-
NC(=O)c1ccsc1NC(=O)COC(=O)Cc1ccsc1	-	-	-	-	55[fluorescence artefact?]	60
CCC(=O)N/C(N)=N/c1nc(C)c2cc(OC)ccc2n1	-	-	69	-	-	-
O=C(Nc1ccc(Cc2ccncc2)cc1)C1CCC(N2C(=O)C3C4C=CC(C5CC45)C3C2=O)CC1 (configuration not stated)	-	.	.	-4.2	-	-
S=C1NCCOCCOCCOCCOCCNC(=S)NCCOCCOCCOCCOCCN1	-	.	.	-	-	-
O=C(N/N=C/c1ccc2cccc(OCc3ccccc3)c2n1)c1ccc(Cl)cc1	.	.	.	-3.1	.	.
CC(C)CSc1nc2c(=O)[nH][nH]c(=O)c2n1Cc1ccccc1	-	.	.	-	-	-
